Test results published in ChEMBL document CHEMBL1153833, “Effect of dosing and dosing frequency on the efficacy of ceftizoxime and the emergence of ceftizoxime resistance during the early development of murine abscesses caused by Bacteroides fragilis and Enterobacter cloacae mixed infection” (Antimicrob Agents Chemother, 2007).
≈ marks a conversion by molar mass, not a printed value. Calls of active or inactive are those of the source.

Legend:
Enterobacter cloacae [1] = assay: Antimicrobial activity against Enterobacter cloacae isolate 22491 infected BALB/c mouse mixed infection abscesses model co-infected with Bacteroides fragilis ATCC 23745 assessed as bacterial killing at 96 mg/kg/day administered every 4 hrs; assay type: functional, organism-based
In short: (§1)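 Female BALB/c mice (12-18 wk) injected s.c. on both flanks with 10^7 CFU each of B. fragilis and E. cloacae plus 4 mg autoclaved cecal contents. CZX was given s.c. from 30 min before inoculation for 24 h, two mice per group. Abscesses were homogenized in PBS and plated in duplicate: E. cloacae on EM agar (aerobic, 24 h), B. fragilis on WC agar with gentamicin (anaerobic, 48 h). Result is mean log10 CFU/abscess of four abscesses ± SEM versus untreated; threshold 1.7 log10.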

[2] = Half life in Bacteroides fragilis ATCC 23745 and Enterobacter cloacae isolate 22491-infected BALB/c mouse mixed infection abscesses model at 100 mg/kg administered as 36 doses every 2 hrs; assay type: ADME, organism-based; set-up: dose 100 mg/kg; details: in vivo
In short: (§2)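 Infected mice received 36 doses of 100 mg/kg CZX q2h. Serum CZX measured in duplicate by agar diffusion bioassay against E. coli strain 62. One-compartment open model; unbound values assume 13% protein binding in mouse serum.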

Enterobacter cloacae [3] = assay: Antimicrobial activity against Enterobacter cloacae isolate 22491 infected BALB/c mouse mixed infection abscesses model co-infected with Bacteroides fragilis ATCC 23745 assessed as reduction in bacterial load per abscess at 384 mg/kg/day administered every 8 hrs; assay type: functional; in short: as §1
Enterobacter cloacae [4] = assay: Antimicrobial activity against Enterobacter cloacae isolate 22491 infected BALB/c mouse mixed infection abscesses model co-infected with Bacteroides fragilis ATCC 23745 assessed as reduction in bacterial load per abscess at 1536 mg/kg/day administered every 8 hrs; assay type: functional; in short: as §1
Bacteroides fragilis [5] = assay: Antimicrobial activity against Bacteroides fragilis ATCC 23745 infected BALB/c mouse mixed infection abscesses model co-infected with Enterobacter cloacae isolate 22491 assessed as reduction in bacterial load per abscess at 384 mg/kg/day administered every 8 hrs; assay type: functional; in short: as §1
Bacteroides fragilis [6] = assay: Antimicrobial activity against Bacteroides fragilis ATCC 23745 infected BALB/c mouse mixed infection abscesses model co-infected with Enterobacter cloacae isolate 22491 assessed as bacterial killing at 96 mg/kg/day administered every 4 hrs; assay type: functional, organism-based; in short: as §1
Enterobacter cloacae [7] = assay: Antimicrobial activity against Enterobacter cloacae isolate 22491; assay type: functional
Enterobacter cloacae [8] = assay: Antimicrobial activity against Enterobacter cloacae isolate 22491 infected BALB/c mouse mixed infection abscesses model co-infected with Bacteroides fragilis ATCC 23745 assessed as increase in resistant bacterial count per abscess at 96 mg/kg/day administered every 2 hrs; assay type: functional
In short: (§3)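 Mixed subcutaneous flank abscesses in female SPF BALB/c mice (10^7 CFU of each strain plus 4 mg autoclaved cecal contents). Drug given subcutaneously, starting 30 min before inoculation, for 24 h. Abscesses homogenized in PBS. Resistant E. cloacae counted on WC agar with 16x MIC (48 h aerobic, 37°C) and total counts on drug-free EM agar. Groups of two mice.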

Bacteroides fragilis [9] = assay: Antimicrobial activity against Bacteroides fragilis ATCC 23745 infected BALB/c mouse mixed infection abscesses model co-infected with Enterobacter cloacae isolate 22491 assessed as bacterial killing at 24 mg/kg/day administered every 4 hrs; assay type: functional, organism-based; in short: as §1
Enterobacter cloacae [10] = assay: Antimicrobial activity against Enterobacter cloacae isolate 22491 infected BALB/c mouse mixed infection abscesses model co-infected with Bacteroides fragilis ATCC 23745 assessed as increase in resistant bacterial count per abscess at 6 mg/kg/day administered every 2 hrs; assay type: functional; in short: as §3
Enterobacter cloacae [11] = assay: Antimicrobial activity against Enterobacter cloacae isolate 22491 infected BALB/c mouse mixed infection abscesses model co-infected with Bacteroides fragilis ATCC 23745 assessed as bacterial killing at 24 mg/kg/day administered every 4 hrs; assay type: functional, organism-based; in short: as §1
[12] = fT>MIC in Enterobacter cloacae isolate 22491-infected BALB/c mouse at 100 mg/kg; assay type: functional
[13] = Half life in Bacteroides fragilis ATCC 23745 and Enterobacter cloacae isolate 22491-infected BALB/c mouse mixed infection abscesses model at 100 mg/kg administered as single dose; assay type: ADME, organism-based; set-up: dose 100 mg/kg; details: in vivo
In short: (§4)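 Single s.c. dose of 100 mg/kg CZX in groups of three infected mice, 4 days after inoculation. Orbital blood taken at 10-360 min. Serum CZX measured in duplicate by agar diffusion bioassay against E. coli strain 62. One-compartment open model; unbound values assume 13% serum protein binding.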

Bacteroides fragilis [14] = assay: Antimicrobial activity against Bacteroides fragilis ATCC 23745; assay type: functional
Enterobacter cloacae [15] = assay: Antimicrobial activity against Enterobacter cloacae isolate 22491 infected BALB/c mouse mixed infection abscesses model co-infected with Bacteroides fragilis ATCC 23745 assessed as increase in resistant bacterial count per abscess at 24 mg/kg/day administered every 2 hrs; assay type: functional; in short: as §3
Bacteroides fragilis [16] = assay: Antimicrobial activity against Bacteroides fragilis ATCC 23745 infected BALB/c mouse mixed infection abscesses model co-infected with Enterobacter cloacae isolate 22491 assessed as bacterial killing at 6 mg/kg/day administered every 2 hrs; assay type: functional, organism-based; in short: as §1
Mus musculus [17] = assay: Unbound Cmax (fCmax) in Bacteroides fragilis ATCC 23745 and Enterobacter cloacae isolate 22491-infected BALB/c mouse mixed infection abscesses model at 100 mg/kg administered as 36 doses every 2 hrs; assay type: ADME, organism-based; set-up: dose 100 mg/kg; details: in vivo; in short: as §2
[18] = Ratio of fAUC to MIC in Enterobacter cloacae isolate 22491 infected BALB/c mouse mixed infection abscesses model co-infected with Bacteroides fragilis ATCC 23745; assay type: functional
Enterobacter cloacae [19] = assay: Antimicrobial activity against Enterobacter cloacae isolate 22491 infected BALB/c mouse mixed infection abscesses model co-infected with Bacteroides fragilis ATCC 23745 assessed as increase in resistant bacterial count per abscess at 24 mg/kg/day administered every 4 hrs; assay type: functional; in short: as §3
Enterobacter cloacae [20] = assay: Antimicrobial activity against Enterobacter cloacae isolate 22491 infected BALB/c mouse mixed infection abscesses model co-infected with Bacteroides fragilis ATCC 23745 assessed as increase in resistant bacterial count per abscess at 96 mg/kg/day administered every 4 hrs; assay type: functional; in short: as §3
Mus musculus [21] = assay: Unbound Cmax (fCmax) in Bacteroides fragilis ATCC 23745 and Enterobacter cloacae isolate 22491-infected BALB/c mouse mixed infection abscesses model at 100 mg/kg administered as single dose; assay type: ADME, organism-based; set-up: dose 100 mg/kg; details: in vivo; in short: as §4
Bacteroides fragilis [22] = assay: Antimicrobial activity against Bacteroides fragilis ATCC 23745 infected BALB/c mouse mixed infection abscesses model co-infected with Enterobacter cloacae isolate 22491 assessed as inhibition of emergence of resistance mutation; assay type: functional, organism-based
In short: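 Female SPF BALB/c mice (12–18 weeks, 20–25 g) injected subcutaneously on both flanks with 10^7 CFU B. fragilis, 10^7 CFU E. cloacae and 4 mg ACC. Drug given subcutaneously at 6–1,536 mg/kg/day, q2h–q8h, beginning 30 min before inoculation, for 24 h. B. fragilis mutants counted on WC agar with 16x MIC plus 100 mg/liter gentamicin, 72 h anaerobic, 37°C.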

Enterobacter cloacae [23] = assay: Antimicrobial activity against Enterobacter cloacae isolate 22491 assessed as mutation prevention concentration; assay type: functional
In short: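 Overnight culture concentrated to 10^10 CFU/ml by centrifugation. 1 ml spread over five agar plates containing drug, first at twofold dilutions, then at linear increments. Plates read after 18 h at 37°C. MPC taken as the lowest concentration giving no colonies from 10^10 bacteria. Colonies from the highest concentration were subcultured drug-free to check mutant stability.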

Enterobacter cloacae [24] = assay: Antimicrobial activity against Enterobacter cloacae isolate 22491 infected BALB/c mouse mixed infection abscesses model co-infected with Bacteroides fragilis ATCC 23745 assessed as increase in resistant bacterial count per abscess at 6 mg/kg/day administered every 4 hrs; assay type: functional; in short: as §3
Bacteroides fragilis [25] = assay: Antimicrobial activity against Bacteroides fragilis ATCC 23745 infected BALB/c mouse mixed infection abscesses model co-infected with Enterobacter cloacae isolate 22491 assessed as reduction in bacterial load per abscess at 1536 mg/kg/day administered every 8 hrs; assay type: functional; in short: as §1
Enterobacter cloacae [26] = assay: Antimicrobial activity against Enterobacter cloacae isolate 22491 infected BALB/c mouse mixed infection abscesses model co-infected with Bacteroides fragilis ATCC 23745 assessed as bacterial killing at 6 mg/kg/day administered every 2 hrs; assay type: functional, organism-based; in short: as §1

Compound: CO/N=C(\C(=O)N[C@@H]1C(=O)N2C(C(=O)O)=CCS[C@H]12)c1csc(N)n1 [CEFTIZOXIME]
- Activity (Enterobacter cloacae [1]): inactive
- half-life [2]: 13.2 min
- log10cfu (Enterobacter cloacae [3]): >=5
- log10cfu (Enterobacter cloacae [4]): >=5
- log10cfu (Bacteroides fragilis [5]): >=5
- Activity (Bacteroides fragilis [6]): inactive
- MIC (Enterobacter cloacae [7]): 0.25 µg/mL (≈ 0.652 µM)
- MIC99 (Enterobacter cloacae [7]): 0.125 µg/mL (≈ 0.326 µM)
- log10cfu (Enterobacter cloacae [8]): 3.8
- Activity (Bacteroides fragilis [9]): inactive
- log10cfu (Enterobacter cloacae [10]): 3.8
- Activity (Enterobacter cloacae [11]): inactive
- T>MIC [12]: 9%
- half-life [13]: 13.8 min
- MIC (Bacteroides fragilis [14]): 1 µg/mL (≈ 2.61 µM)
- log10cfu (Enterobacter cloacae [15]): 3.8
- Activity (Bacteroides fragilis [16]): inactive
- Cmax_unbound (Mus musculus [17]): 600 ng/mL
- Ratio [18]: 1000
- log10cfu (Enterobacter cloacae [19]): 2
- log10cfu (Enterobacter cloacae [20]): 2
- Cmax_unbound (Mus musculus [21]): 600 ng/mL
- Activity (Bacteroides fragilis [22]): Active
- MPC (Enterobacter cloacae [23]): 384 µg/mL
- log10cfu (Enterobacter cloacae [24]): 2
- log10cfu (Bacteroides fragilis [25]): >=5
- Activity (Enterobacter cloacae [26]): inactive
